The values that follow come from the M2OR odorant receptor database.
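Further: active if original authors judged signal statistically different from baseline.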

The target of the assay is T1, OR1A1 (Homo sapiens) (UniProt Q9P1Q5).
T1 sequence (whole entry): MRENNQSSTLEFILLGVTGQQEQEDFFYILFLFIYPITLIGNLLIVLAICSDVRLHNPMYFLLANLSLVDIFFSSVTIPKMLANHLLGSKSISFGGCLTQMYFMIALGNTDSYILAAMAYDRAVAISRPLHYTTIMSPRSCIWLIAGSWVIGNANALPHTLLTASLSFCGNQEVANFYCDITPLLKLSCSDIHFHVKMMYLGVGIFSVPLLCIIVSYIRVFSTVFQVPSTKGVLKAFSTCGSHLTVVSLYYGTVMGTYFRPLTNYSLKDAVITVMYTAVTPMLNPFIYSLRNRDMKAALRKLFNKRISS
The note with it: stereoisomer not certain. The method in brief:
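Each receptor–molecule pair is labelled responsive or non-responsive (inactive) according to whether the original authors judged the measured signal statistically different from baseline. The data were taken from the main text and supplementary material of published papers and checked for typos and inconsistencies. Assay methods differed by source, with transient luciferase assays in mammalian cell lines being common.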
Take `CCCCCCCC=CC=CC=O`: the “odorant receptor agonist call” value is “inactive”.

Regarding `CCC(=O)C(=O)CC`, the “odorant receptor agonist call” value is “inactive”.

Take `CC(C)=CCCC(C)CC(=O)O` (configuration not stated): the “odorant receptor agonist call” value was “inactive”.

As to `CC(C)CCCCCCCCCCC=O`, the “odorant receptor agonist call” value was “inactive”.

With `C=Cc1ccc(O)c(OC)c1`, the “odorant receptor agonist call” value was “inactive”.

Turning to `CCc1cccc(O)c1`, the “odorant receptor agonist call” value is “inactive”.

For `CCc1ccc(O)cc1`, the “odorant receptor agonist call” value is “inactive”.

For `OCC=Cc1ccccc1`, the “odorant receptor agonist call” value was “inactive”.

`CC1=CCC(C(C)C)C=C1` (configuration not stated): the “odorant receptor agonist call” value was “inactive”.

For the compound `CC(=O)CCc1ccc(O)cc1`, the “odorant receptor agonist call” value was “inactive”.

For `Cc1nccnc1C`, the “odorant receptor agonist call” value was “inactive”.

Turning to `O=C1Cc2ccccc2O1`, the “odorant receptor agonist call” value is “inactive”.

For `O=C([O-])CCCCC(=O)[O-].[H+].[H+]`, the “odorant receptor agonist call” value is “inactive”.

On to `CCCC1CCCC(=O)O1` (configuration not stated), for which the “odorant receptor agonist call” value is “inactive”.

Consider `CC(C)=CCCC(C)CC=O` (configuration not stated), for which the “odorant receptor agonist call” value was “active”.

As for `CCC=CCCOC(C)=O`, the “odorant receptor agonist call” value was “inactive”.

`C=CC(C)=CCC=C(C)CCC=C(C)C`: the “odorant receptor agonist call” value was “inactive”.

Turning to `CCOC(=O)C1CCCCC1`, the “odorant receptor agonist call” value is “active”.

In the case of `CCCCCCCC1CCCC(=O)O1` (configuration not stated), the “odorant receptor agonist call” value was “inactive”.

`C=Cc1ccc(O)cc1`: the “odorant receptor agonist call” value is “inactive”.

With `O=C(O)C=Cc1ccc(O)cc1`, the “odorant receptor agonist call” value was “inactive”.

Take `CCCCCCC(C)=O`: the “odorant receptor agonist call” value is “active”.

`CCCCC(C)=O`: the “odorant receptor agonist call” value was “inactive”.

`CC(=O)C(C)C(C)=O`: the “odorant receptor agonist call” value is “inactive”.

As for `CSC`, the “odorant receptor agonist call” value is “inactive”.

Turning to `CCCCCOC(=O)CCCCC`, the “odorant receptor agonist call” value is “inactive”.

Turning to `CCCCCCCCCO`, the “odorant receptor agonist call” value is “inactive”.

With `CC(=O)O`, the “odorant receptor agonist call” value was “inactive”.

Regarding `CC(=O)c1cnccn1`, the “odorant receptor agonist call” value is “inactive”.

`CC=CC(=O)C1=C(C)CCCC1(C)C`: the “odorant receptor agonist call” value is “inactive”.

With `CCOC(=O)C(C)C`, the “odorant receptor agonist call” value was “inactive”.

In the case of `CC1=CCC(C(C)(C)S)CC1` (configuration not stated), the “odorant receptor agonist call” value is “inactive”.

Take `CC(C)(S)CCOC=O`: the “odorant receptor agonist call” value is “inactive”.

For the compound `COC1=C(C)OC(C)C1=O` (configuration not stated), the “odorant receptor agonist call” value was “inactive”.

Consider `COC(C=C(C)CCC=C(C)C)OC`, for which the “odorant receptor agonist call” value was “inactive”.

As to `CC(=O)OCc1ccccc1`, the “odorant receptor agonist call” value is “active”.

Consider `C1CCNC1`, for which the “odorant receptor agonist call” value was “inactive”.
